Measurements from ChEMBL document CHEMBL4152188, “Design, synthesis and biological evaluation of C(4) substituted monobactams as antibacterial agents against multidrug-resistant Gram-negative bacteria” (Eur J Med Chem, 2018).
In brackets after ≈: the same amount, converted by molar mass. Each block holds one molecule with its values, some of them ahead of it.

Assays:
Type in all cases: functional
[1] = system: Escherichia coli; test: Antibacterial activity against extended-spectrum beta-lactamase producing Escherichia coli isolate 212648 after 18 hrs by CLSI broth microdilution method; conditions: isolate 212648, 18 h
[2] = system: Escherichia coli; test: Selectivity index, ratio of MIC for against extended-spectrum beta-lactamase producing Escherichia coli isolate 208687 to MIC for extended-spectrum beta-lactamase producing Escherichia coli isolate 208687 in presence of BPL
[3] = system: Escherichia coli; test: Antibacterial activity against Escherichia coli isolate 210737 after 18 hrs by CLSI broth microdilution method; conditions: isolate 210737, 18 h
[4] = system: Escherichia coli; test: Antibacterial activity against extended-spectrum beta-lactamase producing Escherichia coli isolate 208687 after 18 hrs by CLSI broth microdilution method; conditions: isolate 208687, 18 h
[5] = system: Escherichia coli; test: Antibacterial activity against extended-spectrum beta-lactamase producing Escherichia coli isolate 208687 after 18 hrs in presence of BPL by CLSI broth microdilution method; conditions: isolate 208687, 18 h
Method in brief: (§1)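 CLSI broth microdilution against clinical isolates (ESBL E. coli, KPC-2 MDR K. pneumoniae, IMP-4 MDR P. aeruginosa; five per species). Iron limitation: Mueller-Hinton broth supplemented with 16 mg/liter 2,2'-bipyridyl to complex iron and induce iron uptake systems. Read-out: MIC.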

[6] = system: Escherichia coli; test: Antibacterial activity against Escherichia coli isolate 210737 after 18 hrs in presence of BPL by CLSI broth microdilution method; conditions: isolate 210737, 18 h; method in brief: as §1
[7] = system: Escherichia coli; test: Selectivity index, ratio of MIC for against Escherichia coli isolate 210737 to MIC for Escherichia coli isolate 210737 in presence of BPL
[8] = system: Escherichia coli; test: Antibacterial activity against extended-spectrum beta-lactamase producing Escherichia coli isolate 212648 after 18 hrs in presence of BPL by CLSI broth microdilution method; conditions: isolate 212648, 18 h; method in brief: as §1
[9] = system: Escherichia coli; test: Selectivity index, ratio of MIC for against extended-spectrum beta-lactamase producing Escherichia coli isolate 212648 to MIC for extended-spectrum beta-lactamase producing Escherichia coli isolate 212648 in presence of BPL
[10] = system: Escherichia coli; test: Antibacterial activity against extended-spectrum beta-lactamase producing Escherichia coli isolate 209285 after 18 hrs by CLSI broth microdilution method; conditions: isolate 209285, 18 h
[11] = system: Escherichia coli; test: Antibacterial activity against extended-spectrum beta-lactamase producing Escherichia coli isolate 209285 after 18 hrs in presence of BPL by CLSI broth microdilution method; conditions: isolate 209285, 18 h; method in brief: as §1
[12] = system: Escherichia coli; test: Selectivity index, ratio of MIC for against extended-spectrum beta-lactamase producing Escherichia coli isolate 209285 to MIC for extended-spectrum beta-lactamase producing Escherichia coli isolate 209285 in presence of BPL
[13] = system: Escherichia coli; test: Antibacterial activity against extended-spectrum beta-lactamase producing Escherichia coli isolate 106342 after 18 hrs by CLSI broth microdilution method; conditions: isolate 106342, 18 h
[14] = system: Escherichia coli; test: Antibacterial activity against extended-spectrum beta-lactamase producing Escherichia coli isolate 106342 after 18 hrs in presence of BPL by CLSI broth microdilution method; conditions: isolate 106342, 18 h; method in brief: as §1
[15] = system: Escherichia coli; test: Selectivity index, ratio of MIC for against extended-spectrum beta-lactamase producing Escherichia coli isolate 106342 to MIC for extended-spectrum beta-lactamase producing Escherichia coli isolate 106342 in presence of BPL
[16] = system: Klebsiella pneumoniae; test: Antibacterial activity against KPC-2 producing Klebsiella pneumoniae isolate 212423 after 18 hrs by CLSI broth microdilution method; conditions: isolate 212423, 18 h
[17] = system: Klebsiella pneumoniae; test: Antibacterial activity against KPC-2 producing Klebsiella pneumoniae isolate 212423 after 18 hrs in presence of BPL by CLSI broth microdilution method; conditions: isolate 212423, 18 h; method in brief: as §1
[18] = system: Klebsiella pneumoniae; test: Selectivity index, ratio of MIC for against KPC-2 producing Klebsiella pneumoniae isolate 212423 to MIC for against KPC-2 producing Klebsiella pneumoniae isolate 212423 in presence of BPL
[19] = system: Klebsiella pneumoniae; test: Antibacterial activity against KPC-2 producing Klebsiella pneumoniae isolate 209632 after 18 hrs by CLSI broth microdilution method; conditions: isolate 209632, 18 h
[20] = system: Klebsiella pneumoniae; test: Antibacterial activity against KPC-2 producing Klebsiella pneumoniae isolate 209632 after 18 hrs in presence of BPL by CLSI broth microdilution method; conditions: isolate 209632, 18 h; method in brief: as §1
[21] = system: Klebsiella pneumoniae; test: Selectivity index, ratio of MIC for against KPC-2 producing Klebsiella pneumoniae isolate 209632 to MIC for against KPC-2 producing Klebsiella pneumoniae isolate 209632 in presence of BPL
[22] = system: Klebsiella pneumoniae; test: Antibacterial activity against KPC-2 producing Klebsiella pneumoniae isolate 209735 after 18 hrs by CLSI broth microdilution method; conditions: isolate 209735, 18 h
[23] = system: Klebsiella pneumoniae; test: Antibacterial activity against KPC-2 producing Klebsiella pneumoniae isolate 209735 after 18 hrs in presence of BPL by CLSI broth microdilution method; conditions: isolate 209735, 18 h; method in brief: as §1
[24] = system: Klebsiella pneumoniae; test: Selectivity index, ratio of MIC for against KPC-2 producing Klebsiella pneumoniae isolate 209735 to MIC for against KPC-2 producing Klebsiella pneumoniae isolate 209735 in presence of BPL
[25] = system: Klebsiella pneumoniae; test: Antibacterial activity against KPC-2 producing Klebsiella pneumoniae isolate 212232 after 18 hrs by CLSI broth microdilution method; conditions: isolate 212232, 18 h
[26] = system: Klebsiella pneumoniae; test: Antibacterial activity against KPC-2 producing Klebsiella pneumoniae isolate 212232 after 18 hrs in presence of BPL by CLSI broth microdilution method; conditions: isolate 212232, 18 h; method in brief: as §1
[27] = system: Klebsiella pneumoniae; test: Selectivity index, ratio of MIC for against KPC-2 producing Klebsiella pneumoniae isolate 212232 to MIC for against KPC-2 producing Klebsiella pneumoniae isolate 212232 in presence of BPL
[28] = system: Klebsiella pneumoniae; test: Antibacterial activity against KPC-2 producing Klebsiella pneumoniae isolate 212229 after 18 hrs by CLSI broth microdilution method; conditions: isolate 212229, 18 h
[29] = system: Klebsiella pneumoniae; test: Antibacterial activity against KPC-2 producing Klebsiella pneumoniae isolate 212229 after 18 hrs in presence of BPL by CLSI broth microdilution method; conditions: isolate 212229, 18 h; method in brief: as §1
[30] = system: Klebsiella pneumoniae; test: Selectivity index, ratio of MIC for against KPC-2 producing Klebsiella pneumoniae isolate 212229 to MIC for against KPC-2 producing Klebsiella pneumoniae isolate 212229 in presence of BPL
[31] = system: Pseudomonas aeruginosa; test: Antibacterial activity against IMP-4 producing Pseudomonas aeruginosa isolate 212886 after 18 hrs by CLSI broth microdilution method; conditions: isolate 212886, 18 h
[32] = system: Pseudomonas aeruginosa; test: Antibacterial activity against IMP-4 producing Pseudomonas aeruginosa isolate 212886 after 18 hrs in presence of BPL by CLSI broth microdilution method; conditions: isolate 212886, 18 h; method in brief: as §1
[33] = system: Pseudomonas aeruginosa; test: Selectivity index, ratio of MIC for against IMP-4 producing Pseudomonas aeruginosa isolate 212886 to MIC for against IMP-4 producing Pseudomonas aeruginosa isolate 212886 in presence of BPL
[34] = system: Pseudomonas aeruginosa; test: Antibacterial activity against IMP-4 producing Pseudomonas aeruginosa isolate 209471 after 18 hrs by CLSI broth microdilution method; conditions: isolate 209471, 18 h
[35] = system: Pseudomonas aeruginosa; test: Antibacterial activity against IMP-4 producing Pseudomonas aeruginosa isolate 209471 after 18 hrs in presence of BPL by CLSI broth microdilution method; conditions: isolate 209471, 18 h; method in brief: as §1
[36] = system: Pseudomonas aeruginosa; test: Selectivity index, ratio of MIC for against IMP-4 producing Pseudomonas aeruginosa isolate 209471 to MIC for against IMP-4 producing Pseudomonas aeruginosa isolate 209471 in presence of BPL
[37] = system: Pseudomonas aeruginosa; test: Antibacterial activity against IMP-4 producing Pseudomonas aeruginosa isolate 208247 after 18 hrs by CLSI broth microdilution method; conditions: isolate 208247, 18 h
[38] = system: Pseudomonas aeruginosa; test: Antibacterial activity against IMP-4 producing Pseudomonas aeruginosa isolate 208247 after 18 hrs in presence of BPL by CLSI broth microdilution method; conditions: isolate 208247, 18 h; method in brief: as §1
[39] = system: Pseudomonas aeruginosa; test: Selectivity index, ratio of MIC for against IMP-4 producing Pseudomonas aeruginosa isolate 208247 to MIC for against IMP-4 producing Pseudomonas aeruginosa isolate 208247 in presence of BPL
[40] = system: Pseudomonas aeruginosa; test: Antibacterial activity against IMP-4 producing Pseudomonas aeruginosa isolate 209321 after 18 hrs by CLSI broth microdilution method; conditions: isolate 209321, 18 h
[41] = system: Pseudomonas aeruginosa; test: Antibacterial activity against IMP-4 producing Pseudomonas aeruginosa isolate 209321 after 18 hrs in presence of BPL by CLSI broth microdilution method; conditions: isolate 209321, 18 h; method in brief: as §1
[42] = system: Pseudomonas aeruginosa; test: Selectivity index, ratio of MIC for against IMP-4 producing Pseudomonas aeruginosa isolate 209321 to MIC for against IMP-4 producing Pseudomonas aeruginosa isolate 209321 in presence of BPL
[43] = system: Pseudomonas aeruginosa; test: Antibacterial activity against IMP-4 producing Pseudomonas aeruginosa isolate 207272 after 18 hrs by CLSI broth microdilution method; conditions: isolate 207272, 18 h
[44] = system: Pseudomonas aeruginosa; test: Antibacterial activity against IMP-4 producing Pseudomonas aeruginosa isolate 207272 after 18 hrs in presence of BPL by CLSI broth microdilution method; conditions: isolate 207272, 18 h; method in brief: as §1
[45] = system: Pseudomonas aeruginosa; test: Selectivity index, ratio of MIC for against IMP-4 producing Pseudomonas aeruginosa isolate 207272 to MIC for against IMP-4 producing Pseudomonas aeruginosa isolate 207272 in presence of BPL

MIC [1]: 2 µg/mL (≈ 3.25 µM)
MIC [3]: 0.5 µg/mL (≈ 0.814 µM)
MIC [4]: 1 µg/mL (≈ 1.63 µM)
MIC [5]: 0.5 µg/mL
MIC [6]: 0.25 µg/mL
MIC [8]: 2 µg/mL
MIC [10]: 1 µg/mL (≈ 1.63 µM)
MIC [11]: 0.25 µg/mL
MIC [13]: 1 µg/mL (≈ 1.63 µM)
MIC [14]: 1 µg/mL
MIC [16]: 0.5 µg/mL (≈ 0.814 µM)
MIC [17]: 0.125 µg/mL
MIC [19]: 4 µg/mL (≈ 6.51 µM)
MIC [20]: 4 µg/mL
MIC [22]: 16 µg/mL (≈ 26 µM)
MIC [23]: 4 µg/mL
MIC [25]: 1 µg/mL (≈ 1.63 µM)
MIC [26]: 0.25 µg/mL
MIC [28]: 0.25 µg/mL (≈ 0.407 µM)
MIC [29]: 0.125 µg/mL
MIC [31]: 32 µg/mL (≈ 52.1 µM)
MIC [32]: 32 µg/mL
MIC [34]: 32 µg/mL (≈ 52.1 µM)
MIC [35]: 32 µg/mL
MIC [37]: 64 µg/mL (≈ 104 µM)
MIC [38]: 64 µg/mL
MIC [40]: 32 µg/mL (≈ 52.1 µM)
MIC [41]: 32 µg/mL
MIC [43]: 32 µg/mL (≈ 52.1 µM)
MIC [44]: 32 µg/mL
SMILES: CC(C)C(O/N=C(\C(=O)N[C@@H]1C(=O)N(S(=O)(=O)O)[C@@H]1CN1CCNC1=O)c1csc(N)n1)c1cc(=O)c(O)cn1O (stereo not given in full)
Selectivity Index [2]: 2
Selectivity Index [7]: 2
Selectivity Index [9]: 1
Selectivity Index [12]: 4
Selectivity Index [15]: 1
Selectivity Index [18]: 4
Selectivity Index [21]: 1
Selectivity Index [24]: 4
Selectivity Index [27]: 4
Selectivity Index [30]: 2
Selectivity Index [33]: 1
Selectivity Index [36]: 1
Selectivity Index [39]: 1
Selectivity Index [42]: 1
Selectivity Index [45]: 1

MIC [1]: 2 µg/mL (≈ 3.59 µM)
MIC [3]: 4 µg/mL (≈ 7.19 µM)
MIC [4]: 1 µg/mL (≈ 1.8 µM)
MIC [5]: 0.5 µg/mL
MIC [6]: 0.5 µg/mL
MIC [8]: 1 µg/mL
MIC [10]: 4 µg/mL (≈ 7.19 µM)
MIC [11]: 2 µg/mL
MIC [13]: 2 µg/mL (≈ 3.59 µM)
MIC [14]: 1 µg/mL
MIC [16]: > 64 µg/mL
MIC [17]: 8 µg/mL
MIC [19]: > 64 µg/mL
MIC [20]: 16 µg/mL
MIC [22]: > 64 µg/mL
MIC [23]: 8 µg/mL
MIC [25]: 8 µg/mL (≈ 14.4 µM)
MIC [26]: 4 µg/mL
MIC [28]: 32 µg/mL (≈ 57.5 µM)
MIC [29]: 8 µg/mL
MIC [31]: 16 µg/mL (≈ 28.7 µM)
MIC [32]: 16 µg/mL
MIC [34]: 32 µg/mL (≈ 57.5 µM)
MIC [35]: 32 µg/mL
MIC [37]: 16 µg/mL (≈ 28.7 µM)
MIC [38]: 16 µg/mL
MIC [40]: 32 µg/mL (≈ 57.5 µM)
MIC [41]: 16 µg/mL
MIC [43]: 32 µg/mL (≈ 57.5 µM)
MIC [44]: 32 µg/mL
SMILES: CC(C)C(O/N=C(\C(=O)NC1C(=O)N(S(=O)(=O)O)C12CCC2)c1csc(N)n1)c1cc(=O)c(O)cn1O (stereo not given)
Selectivity Index [2]: 2
Selectivity Index [7]: 8
Selectivity Index [9]: 2
Selectivity Index [12]: 2
Selectivity Index [15]: 2
Selectivity Index [18]: >8
Selectivity Index [21]: >4
Selectivity Index [24]: >8
Selectivity Index [27]: 2
Selectivity Index [30]: 4
Selectivity Index [33]: 1
Selectivity Index [36]: 1
Selectivity Index [39]: 1
Selectivity Index [42]: 2
Selectivity Index [45]: 1
